# Test results published in ChEMBL document CHEMBL1124949, “4-(1,2,5,6-Tetrahydro-1-alkyl-3-pyridinyl)-2-thiazolamines: a novel class of compounds with central dopamine agonist properties” (J Med Chem, 1990).
# Calls of active or inactive are those of the source. No cut-off for these calls is given here.
# What was measured:
# D(2) dopamine receptor [1] = target: T1, D(2) dopamine receptor (Rattus norvegicus, UniProt P61169); assay: Inhibition of [3H]N-propylnorapomorphine binding to Dopamine receptor D2 of rat striatal membranes; format: cell membranes, Membrane
# D(2) dopamine receptor [2] = target: T1, D(2) dopamine receptor; assay: Inhibition of [3H]haloperidol binding for Dopamine receptor D2 in rat striatal membranes. (36%inhibition at 10 e-6 M); format: cell membranes, Membrane
# Rattus norvegicus [3] = assay: Reversal of reserpine-induced depression in rat after subcutaneous administration; format: functional
# In short: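 Rats were pretreated with reserpine 5 mg/kg 24 h before testing, then given drug sc. Locomotor activity was recorded for 30 min starting immediately after dosing.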
# D(2) dopamine receptor [4] = target: T1, D(2) dopamine receptor; assay: Inhibition of [3H]haloperidol binding for Dopamine receptor D2 in rat striatal membranes.; format: cell membranes, Membrane
# Rattus norvegicus [5] = assay: Inhibition of locomotor activity was determined after oral administration in rat; format: functional
# In short: (§1)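 Spontaneous exploratory locomotor activity was scored, with motor coordination (ataxia) checked in the same test. ED50 came from four to six doses, with 5–12 animals per dose.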
# Rattus norvegicus [6] = assay: Inhibition of locomotor activity was determined after (sc) administration in rat (40% inhibition was determined at 3 mg/kg); format: functional, organism-based; design: dose 3 mg/kg
# Mus musculus = assay: Inhibition of locomotor activity was determined after intraperitoneal administration in mouse; format: functional; settings: ip; in short: as §1
# Rattus norvegicus [7] = assay: Decrease of DOPA formation effected by 30 mg/kg administered intraperitoneally in the striatum of GBL-treated rats; format: functional; settings: ip, route intraperitoneal
# In short: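 Male Long-Evans rats dosed ip 1 h before sacrifice. GBL 750 mg/kg ip given 30 min and NSD 1015 100 mg/kg ip given 25 min before sacrifice. Striatal DOPA measured by HPLC with electrochemical detection. Decrease in DOPA formation at 30 mg/kg ip, n = 4 or 5.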
# D(2) dopamine receptor [8] = target: T1, D(2) dopamine receptor; assay: Inhibition of [3H]haloperidol binding for Dopamine receptor D2 in rat striatal membranes. (15% inhibition at 10 e-6 M); format: cell membranes, Membrane
# D(2) dopamine receptor [9] = target: T1, D(2) dopamine receptor; assay: Inhibition of [3H]haloperidol binding for Dopamine receptor D2 in rat striatal membranes. (25% inhibition at 10 e-6 M); format: cell membranes, Membrane
# Rattus norvegicus [10] = assay: Percent of animals showing stereotyped behavior in rats at the dose 0.3 mg/kg; format: functional
# Rattus norvegicus [11] = assay: Percent inhibition of dopamine neuronal firing in substantia nigra of anesthetized rats after (ip) administration at 2.5 mg/kg; format: functional
# D(2) dopamine receptor [12] = target: T1, D(2) dopamine receptor; assay: Inhibition of [3H]haloperidol binding for Dopamine receptor D2 in rat striatal membranes. (41% inhibition at 10 e-6 M); format: cell membranes, Membrane
# D(2) dopamine receptor [13] = target: T1, D(2) dopamine receptor; assay: Inhibition of [3H]haloperidol binding for Dopamine receptor D2 in rat striatal membranes. (2% inhibition at 10 e-6 M); format: cell membranes, Membrane
# Rattus norvegicus [14] = assay: Percent inhibition of dopamine neuronal firing in substantia nigra of anesthetized rats after (ip) administration at 2.5 mg/kg
# Rattus norvegicus [15] = assay: Decrease of DOPA formation effected by 30 mg/kg administered intraperitoneally in the striatum of GBL-treated rats; settings: at 30 mg/kg
# Rattus norvegicus [16] = assay: Inhibition of locomotor activity was determined after oral administration at a dose of 1 mg/kg in rat; format: functional
# Rattus norvegicus [17] = assay: Reversal of 6-hydroxydopamine induced depression in lesioned rats after dosing for a period of 30 minutes; format: functional; settings: 0.5 h
# In short: (§2)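 Rats received 6-OHDA 200 μg icv plus pargyline 50 mg/kg ip and desmethylimipramine 25 mg/kg ip at least 1 month earlier, giving about 90% brain DA depletion. Drug was given sc and locomotion recorded for 30 min from dosing. ED200 is the dose doubling activity versus unlesioned controls, estimated from three or four doses with six animals per dose.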
# D(1A) dopamine receptor = D(1A) dopamine receptor (Rattus norvegicus, UniProt P18901); assay: Inhibition of binding of [3H]SCH-23390 to Dopamine receptor D1 was determined
# In short: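 D1 binding was displaced from [3H]SCH23390. IC50 was fitted by nonlinear regression from four or five concentrations.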
# Rattus norvegicus [18] = assay: Percent of animals showing stereotyped behavior in rats at 3 mg/kg; format: functional
# Rattus norvegicus [19] = assay: Inhibition of locomotor activity was determined after oral administration in rat(50% inhibition at 3 mg/kg); format: functional
# Rattus norvegicus [20] = assay: Reversal of 6-hydroxydopamine induced depression in lesioned rats was determined after dosing for a period of 30 minutes; format: functional; settings: 0.5 h; in short: as §2
# Rattus norvegicus [21] = assay: Percent of rats showing stereotyped behavior at the dose at 3 mg/kg dose level; format: functional
# [22] = Rattus norvegicus, sc, read-out: ED50
# T1 sequence (P61169 whole entry): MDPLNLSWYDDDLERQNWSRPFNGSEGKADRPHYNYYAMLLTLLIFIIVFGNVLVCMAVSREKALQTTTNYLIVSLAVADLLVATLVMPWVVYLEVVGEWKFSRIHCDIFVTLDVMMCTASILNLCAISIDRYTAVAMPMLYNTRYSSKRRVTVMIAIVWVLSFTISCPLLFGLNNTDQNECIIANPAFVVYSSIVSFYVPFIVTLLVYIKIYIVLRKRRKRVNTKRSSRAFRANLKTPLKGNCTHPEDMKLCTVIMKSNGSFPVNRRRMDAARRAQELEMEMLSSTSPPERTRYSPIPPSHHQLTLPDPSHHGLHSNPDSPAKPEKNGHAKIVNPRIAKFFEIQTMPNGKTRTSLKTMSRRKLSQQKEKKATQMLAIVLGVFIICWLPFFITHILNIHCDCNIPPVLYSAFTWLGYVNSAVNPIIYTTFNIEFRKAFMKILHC
# Sequence of D(1A) dopamine receptor (P18901 whole entry): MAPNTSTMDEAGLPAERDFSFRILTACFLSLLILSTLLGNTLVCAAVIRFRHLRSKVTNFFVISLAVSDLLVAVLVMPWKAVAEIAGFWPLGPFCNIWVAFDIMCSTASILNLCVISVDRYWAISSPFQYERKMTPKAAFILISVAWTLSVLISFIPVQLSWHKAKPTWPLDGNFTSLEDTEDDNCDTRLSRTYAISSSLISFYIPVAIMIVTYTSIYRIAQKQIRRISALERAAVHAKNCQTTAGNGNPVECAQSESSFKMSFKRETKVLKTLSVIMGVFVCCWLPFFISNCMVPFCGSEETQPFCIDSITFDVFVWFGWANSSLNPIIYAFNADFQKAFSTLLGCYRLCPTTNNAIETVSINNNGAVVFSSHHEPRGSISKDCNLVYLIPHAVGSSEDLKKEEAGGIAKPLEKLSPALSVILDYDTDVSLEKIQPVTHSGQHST
SMILES,IC50 (D(2) dopamine receptor [1]),ED50 (Rattus norvegicus [3]; [22]),IC50 (D(2) dopamine receptor [4]),ED50 (Rattus norvegicus [5]),other results
CCCCCCN1CCC=C(c2csc(N)n2)C1.Cl.Cl,5330 nM,> 30 mg/kg,–,–,IC50 (D(2) dopamine receptor [2]): > 1000 nM
CCCCCCCN1CCC=C(c2csc(N)n2)C1.Cl.Cl,5130 nM,> 30 mg/kg,2170 nM,> 30 mg/kg,–
CCCN1CCCC(c2cccc(O)c2)C1 (stereo unspecified) [listing 1 of 2 here],–,–,–,–,ED50 (Rattus norvegicus [6]): inactive
Br.Br.CCCCCN1CCC=C(c2csc(N)n2)C1,6400 nM,> 30 mg/kg,1850 nM,15.6 mg/kg,ED50 (Mus musculus): 4.1 mg/kg; inhibition in vivo at 30 mg/kg (Rattus norvegicus [7]): 0%
CCCN1CCCC(c2cccc(O)c2)C1 (racemic),–,30 mg/kg,–,3 mg/kg,–
CCCN1CCCC(c2csc(N)n2)C1.Cl.Cl (stereo unspecified),–,–,–,18.9 mg/kg,IC50 (D(2) dopamine receptor [8]): > 1000 nM; inhibition in vivo at 30 mg/kg (Rattus norvegicus [7]): 55%
CCCCN1CCC=C(c2csc(NC)n2)C1.Cl.Cl,–,–,–,16.7 mg/kg,ED50 (Mus musculus): 4.4 mg/kg; IC50 (D(2) dopamine receptor [9]): > 1000 nM
CN1CCc2cccc3c2[C@H]1Cc1ccc(O)c(O)c1-3 [APOMORPHINE],–,0.1 mg/kg,–,–,Animals (Rattus norvegicus [10]): 100%
CCCCN1CCC=C(c2csc(N)n2)C1.Cl.Cl,3980 nM,> 30 mg/kg,2120 nM,5.4 mg/kg,inhibition in vivo at 30 mg/kg (Rattus norvegicus [7]): 0%; inhibition in vivo at 2.5 mg/kg (Rattus norvegicus [11]): 0%
CCCN1CCC=C(c2csc(NC)n2)C1,> 10000 nM,–,–,–,IC50 (D(2) dopamine receptor [9]): > 1000 nM
Cl.Cl.Nc1nc(C2=CCCN(CCc3ccccc3)C2)cs1,911 nM,5.8 mg/kg,1080 nM,33.6 mg/kg,–
CCCN1CCC=C(c2csc(C)n2)C1.Cl.Cl,–,–,–,–,ED50 (Mus musculus): > 30 mg/kg; IC50 (D(2) dopamine receptor [12]): > 1000 nM
CCCN1CCC=C(c2cnc(N)s2)C1,–,–,–,–,ED50 (Mus musculus): 19.1 mg/kg; IC50 (D(2) dopamine receptor [13]): > 1000 nM
CCCN1CCCC(c2cccc(O)c2)C1 (stereo unspecified) [listing 2 of 2 here],–,–,–,–,ED50 (Rattus norvegicus [3]): 30 mg/kg
CN1CCC=C(c2csc(N)n2)C1.Cl.Cl,–,> 30 mg/kg,1040 nM,inactive,inhibition (Rattus norvegicus [14]): 100%; inhibition (Rattus norvegicus [15]): 100%
C=CCN1CCC=C(c2csc(N)n2)C1,257 nM,8.7 mg/kg,440 nM,–,inhibition in vivo at 1 mg/kg (Rattus norvegicus [16]): 30%; ED50 (Mus musculus): 2.8 mg/kg; ED200 (Rattus norvegicus [17]): 0.3 mg/kg; IC50 (D(1A) dopamine receptor): > 50000 nM; inhibition in vivo at 30 mg/kg (Rattus norvegicus [7]): 100%; Animals (Rattus norvegicus [18]): 100%; inhibition in vivo at 2.5 mg/kg (Rattus norvegicus [11]): 100%
CCN1CCC=C(c2csc(N)n2)C1,411 nM,> 30 mg/kg,945 nM,inactive,inhibition (Rattus norvegicus [14]): 96%; inhibition (Rattus norvegicus [15]): 92%
CCCN1CCC=C(c2csc(N)n2)C1,596 nM,> 30 mg/kg,958 nM,–,ED50 at 3 mg/kg (Rattus norvegicus [19]): 3 mg/kg; IC50 (D(1A) dopamine receptor): > 50000 nM; ED200 (Rattus norvegicus [20]): 0.4 mg/kg; inhibition in vivo at 30 mg/kg (Rattus norvegicus [7]): 100%; Animals (Rattus norvegicus [21]): 100%; inhibition in vivo at 2.5 mg/kg (Rattus norvegicus [11]): 100%
